Rows were chosen to be rich in hits. Some 1.8% of all compounds tested hit in one or more screens of this group.
M4 ag: human M4 muscarinic receptor agonists, primary screen, CHO-K1 cells, Fluo-8 calcium fluorescence; actives 0.14% (n = 360,000); Muscarinic acetylcholine receptor M4 (Homo sapiens), P08173; AID 624127, 2012; activation, % at 3 µM; CHO-K1 hM4/Gqi5; vehicle 0%, full acetylcholine response 100%;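 active = activation above the run mean over all test wells plus 3 SD, cut at about 32% in these data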;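 also: peak over basal fluorescence ratio per well then scaled between controls; 0% = DMSO wells and 100% = acetylcholine at EC100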
CHRM4 PAM: human M4 muscarinic receptor positive allosteric modulators, primary screen, CHO-K1 cells, Fluo-8 calcium fluorescence; Muscarinic acetylcholine receptor M4 (Homo sapiens), P08173; CHO-K1 hM4/Gqi5, ACh EC20; 0% = ACh EC20, 100% = maximal ACh; activation, % at 3 µM; actives 0.4% (n = 360,000);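 active = activation above its plate's cutoff, the mean activation of sample wells plus 3 SD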
CHRM5 antagonist: human M5 muscarinic receptor antagonists, primary screen, CHO cells, Fluo-8 calcium fluorescence. actives 0.59% (n = 360,000). Muscarinic acetylcholine receptor M5 (Homo sapiens), P08912. inhibition, % at 3 µM. CHO-hM5 cells, ACh EC80;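 active = inhibition above a per-plate cutoff, the mean of that plate's test compounds plus 3 SD, cut at about 27% in these data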;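 also: 0% = acetylcholine EC80 with DMSO and 100% = DMSO without agonist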
Target sequence (P08912 whole entry, looked up): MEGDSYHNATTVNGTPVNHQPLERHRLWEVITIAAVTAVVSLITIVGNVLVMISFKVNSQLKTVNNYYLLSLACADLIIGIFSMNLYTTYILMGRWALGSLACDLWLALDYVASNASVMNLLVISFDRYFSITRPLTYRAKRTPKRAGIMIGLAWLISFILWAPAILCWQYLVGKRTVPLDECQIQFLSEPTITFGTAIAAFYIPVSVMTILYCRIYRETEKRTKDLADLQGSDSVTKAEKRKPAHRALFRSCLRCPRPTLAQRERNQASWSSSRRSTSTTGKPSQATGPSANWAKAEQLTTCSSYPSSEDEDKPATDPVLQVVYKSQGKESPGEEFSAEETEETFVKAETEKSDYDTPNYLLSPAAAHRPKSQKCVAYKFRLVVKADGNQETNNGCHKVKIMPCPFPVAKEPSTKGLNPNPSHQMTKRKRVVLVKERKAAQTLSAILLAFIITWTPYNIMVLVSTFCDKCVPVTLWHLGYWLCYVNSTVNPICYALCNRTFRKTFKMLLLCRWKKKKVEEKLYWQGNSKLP
CHRM4 antagonist: human M4 muscarinic receptor antagonists, primary screen, CHO cells, Fluo-8 calcium fluorescence. CHO-hM4 cells, ACh EC80. inhibition, % at 3 µM. actives 0.73% (n = 360,000);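 active = inhibition above its plate's cutoff, the mean inhibition of sample wells plus 3 SD, cut at about 27% in these data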;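 also: 0% = acetylcholine EC80 with DMSO and 100% = DMSO without agonist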
M5 ag: human M5 muscarinic receptor agonists, primary screen, CHO-K1 cells, Fluo-8 calcium fluorescence; Muscarinic acetylcholine receptor M5 (Homo sapiens), P08912; CHO-K1 hM5 cells; 0% DMSO wells, 100% maximal acetylcholine response; activation, % at 3 µM; actives 0.19% (n = 360,000); AID 624037, 2012;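 active = activation above the run's mean over test compounds plus 3 SD, cut at about 23% in these data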;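 also: signal is peak over basal fluorescence ratio across the kinetic read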
M5 PAM: human M5 muscarinic receptor positive allosteric modulators, primary screen, CHO-K1 cells, Fluo-8 calcium fluorescence | Muscarinic acetylcholine receptor M5 (Homo sapiens), P08912 | actives 0.3% (n = 360,000) | AID 624038, 2012 | activation, % at 3 µM | CHO-K1 hM5, ACh EC20 PAM; 0% = ACh EC20, 100% = ACh EC100;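 active = activation above the run cutoff, the mean activation of all test compounds plus 3 SD, cut at about 18% in these data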
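Assay system – human M5 receptor in CHO-K1 cells · Read-out – % activation, ACh-normalized · Technique – Fluo-8 calcium fluorescence · Dosing – single-point, 3 µM nominal · Incubation – Fluo-8 loading 80 min at 37 °C plus 30 min room temperature · Repeats – singlicate, one well per test compound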
* marks the source's active call; other numbers are inactive results.

SMILES	M4 ag	CHRM4 PAM	CHRM5 antagonist	CHRM4 antagonist	M5 ag	M5 PAM
O=C(Nc1ccccc1)Nc1cccc(C(F)(F)F)c1	15.7	-11.9	39.7*	3.5	4.3	-17.1
CCOc1ccc(NC(=O)NNC(=O)COc2ccc3ccccc3c2)cc1	1.0	0.5	22.3	-5.0	2.3	34.2*
CCCC(=O)Nc1ccc(OCC(O)CNC(C)C)c(C(C)=O)c1 (stereo not drawn)	1.6	-18.0	9.6	99.9*	-1.1	-17.6
Cc1nc(CNS(=O)(=O)c2ccc(F)cc2)cs1	0.6	-2.9	0.9	-4.4	-2.4	-2.2
CCCCCC[n+]1ccccc1/C=C/c1ccc(N(C)C)cc1	32.5*	-17.1	63.5*	49.4*	42.5*	-21.4
COC(=O)c1ccc2c(c1)C(C)(C)C(/C=C/c1ccc(OC)c(OC)c1OC)=[N+]2C	0.6	-9.0	-1.6	32.1*	-5.0	-7.4
COc1ccc(CCNC(=O)c2ccc(CSc3ccc(Cl)cc3)o2)cc1OC	22.5	-13.0	22.3	30.4*	4.3	-25.2
COc1ccccc1NC(=O)NNC(=O)c1ccncc1	0.8	5.4	15.6	-2.0	-1.6	0.8
Cc1ccc(S(=O)(=O)N2CCOC2CNC(=O)C(=O)NCC(C)C)cc1 (stereo not drawn)	2.1	22.4*	-10.2	-9.5	-0.1	13.2
O=C(Nc1ccc(C(=O)N2CCOCC2)cc1)c1ccccc1Cl	2.1	3.4	9.0	-6.5	0.6	7.6
C=CCNC(=O)CN1C2CCCC1CC(NC(=O)c1ccccc1C)C2 (stereo not drawn)	1.0	9.6	-0.1	3.5	-1.1	-0.4
COc1ccc(OC)c(Nc2nc(NCCCN(C)C)nc(N)c2[N+](=O)[O-])c1	2.7	-3.4	10.1	1.8	0.9	-5.8
CC(=O)c1ccc2c(c1)N(CCCN(C)C)c1ccccc1S2	1.9	-17.4	69.5*	33.6*	-0.9	-18.4
O=C(CC(NC(=O)OCc1ccccc1)C(=O)OCc1ccccc1)OCc1ccccc1 (stereo not drawn)	8.2	-7.8	18.9	27.8*	-2.8	-9.8
COc1ccc(-c2oc3c(c2C(=O)OCCCO)C(OCCO)CCC3)cc1 (stereo not drawn)	2.5	8.6	2.1	-5.1	-0.3	-3.9
CC1CCc2c(sc3ncnc(SCC(=O)c4ccccc4)c23)C1 (stereo not drawn)	0.0	14.2	0.0	-2.2	-3.6	7.2
Cc1cccc(OC(=O)NCCOC(=O)N(O)c2ccc(Cl)cc2)c1	12.0	15.7	32.2*	10.0	7.3	-12.7
Cc1ccc(NS(=O)(=O)c2ccc(OCC(=O)Nc3cccc([N+](=O)[O-])c3)c(C)c2)cc1	4.1	-27.7	8.8	29.9*	-5.3	-7.8
CCOc1cc(/C=C2\COc3ccccc3C2=O)cc(Br)c1OCC(=O)N(C)C	19.6	-10.7	14.0	28.6*	3.2	-3.9
CC1=C(C(=O)N2CCCCCC2)CC(CC(=O)NCCN2CCOCC2)C(=O)N1Cc1ccc(C(C)(C)C)cc1 (stereo not drawn)	2.0	1.0	-0.8	-2.3	-1.0	-1.5
O=C(Nc1ccc(F)c(F)c1)C1=COCCO1	0.1	7.8	-3.0	-13.4	3.3	3.2
CCCCS(=O)(=O)c1sc2nc(C)cc(C)c2c1N	1.5	6.2	-10.9	-1.6	7.0	21.1*
COc1ccc2sc(C)nc2c1NC(C)=O	0.2	4.9	2.9	-4.2	-2.2	-1.6
C[N+]1(CCC(=O)c2ccccc2)CCCCC1	0.5	-1.6	-8.1	4.2	-3.7	7.2
CCOC(OCC)c1cn(Cc2ccc(C(=O)c3ccccc3)cc2)nn1	6.5	-8.0	17.7	19.8	4.3	-6.1
SMILES	M4 ag	CHRM4 PAM	CHRM5 antagonist	CHRM4 antagonist	M5 ag	M5 PAM
CSC1=NSC2=NC(=O)/C(=C\c3cccs3)C(=N)N12	1.5	-1.2	-1.8	2.8	4.5	-0.4
NS(=O)(=O)c1cccc(NC(=O)c2ccccc2NS(=O)(=O)c2ccc(F)cc2)c1	-0.6	1.0	-0.3	-2.9	-2.3	1.9
OC[C@@H]1CN(Cc2cccc(C(F)(F)F)c2)C[C@H](n2cnc3c(NC4CC4)ncnc32)O1	1.6	2.6	8.4	-3.4	0.0	-0.5
N#CCC(=O)Nc1ccc(C(=O)OCC(=O)Nc2ccccc2Sc2ccccc2)cc1	24.0	-13.6	27.9*	20.1	2.7	-14.6
Cc1c(C(=O)NCc2ccc3c(c2)OCO3)oc2ccc(Br)cc12	-1.1	2.7	12.2	2.4	-2.5	-5.9
COc1cc(/C=C2\SC(=S)N(CCC(=O)Nc3cccc(O)c3)C2=O)cc(OC)c1OC	18.3	-11.3	27.2*	12.7	-1.2	-18.3
CN(C)CCCNCCCNC(=O)/C(=N\O)c1ccccc1	1.2	32.8*	1.2	-16.5	-5.1	5.8
COc1ccc(CNC(=O)c2cccc3c(-c4cccc(C(N)=O)c4)coc23)cc1OC	20.9	-10.0	27.2*	20.8	9.2	-16.6
CC(C)(C)c1ccc(C(=O)NC(=S)NNC(=O)c2cccs2)cc1	108.9*	-19.0	21.0	13.7	46.0*	-21.6
CCCCNc1ccc2c3c(cccc13)C(=O)N(CCCC)C2=O	267.2*	-38.8	97.0*	80.7*	591.4*	-21.4
OC1(c2cccs2)CN(c2ccccc2)C2=[N+]1CCCC2 (stereo not drawn)	1.2	-6.0	1.4	-2.7	-16.1	-5.5
CCOC(=O)C1(CCCc2ccccc2)CCN(C2CCSCC2)CC1	3.3	-19.8	29.9*	7.8	-10.8	-20.8
Oc1ccc(N=C/C=C/c2cccc(Br)c2)cc1-c1nc2ccccc2s1	-0.3	31.6*	8.2	-1.0	2.6	-3.5
CCOc1ccc2ccccc2c1C1NC(=O)N(C)C(C)=C1C(=O)OCCOC (stereo not drawn)	0.2	7.3	2.3	-5.7	-3.5	3.9
Cc1ccc(-c2csc(NC(=O)c3ccc4c(=O)n5c(nc4c3)CCCCC5)n2)cc1	2.0	23.4*	-2.1	-0.3	1.9	7.6
Cc1cc(C)n2nc(SCC(=O)NC3CCCCC3C)nc2n1 (stereo not drawn)	0.8	10.9	3.1	-8.3	-3.6	0.6
Cc1[nH]c2ccc3c(ncn3CCC#N)c2c1C	1.1	13.8	8.0	30.5*	2.1	1.9
